# Laboratory results: ChEMBL document CHEMBL1240350, “In vitro activity of CEM-101 against Streptococcus pneumoniae and Streptococcus pyogenes with defined macrolide resistance mechanisms” (Antimicrob Agents Chemother, 2010)
# Assays:
# Streptococcus pyogenes [1] = experiment: Antibacterial activity against macrolide-resistant Streptococcus pyogenes 2094 harboring erm(A) gene after 5 passages and 10 compound-free subculturing by retest method
# Streptococcus pneumoniae [2] = experiment: Antibacterial activity against Streptococcus pneumoniae harboring erm(B) and mef(A) gene after overnight incubation by agar dilution method; assay type: functional
# Method in brief: (§1)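 Clinical isolates collected 1998–2008, with macrolide-resistance genes confirmed by PCR. MICs by agar dilution on Mueller-Hinton agar with 5% sheep blood. Inoculum 10^4 CFU/spot, incubated overnight at 35°C in ambient air. S. pneumoniae ATCC 49619 was the quality-control strain in every run.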
# Streptococcus pneumoniae [3] = experiment: Antibacterial activity against macrolide-resistant Streptococcus pneumoniae 3665 harboring mef(A) gene after 14 passages and 10 compound-free subculturing by retest method; assay type: functional
# Streptococcus pyogenes [4] = experiment: Antibacterial activity against macrolide-resistant Streptococcus pyogenes 237 harboring mutation in L4 ribosomal protein after 50 passages following overnight incubation by agar dilution method
# Streptococcus pyogenes [5] = experiment: Antibacterial activity against macrolide-resistant Streptococcus pyogenes 2011 harboring mef(A) gene after overnight incubation by agar dilution method
# Streptococcus pyogenes [6] = experiment: Antibacterial activity against macrolide-susceptible Streptococcus pyogenes 2132 after 50 passages following overnight incubation by agar dilution method
# Streptococcus pyogenes [7] = experiment: Antibacterial activity against macrolide-resistant Streptococcus pyogenes 2368 harboring erm(B) gene after 6 passages and 10 compound-free subculturing by retest method
# Streptococcus pneumoniae [8] = experiment: Antibacterial activity against macrolide-resistant Streptococcus pneumoniae 1076 harboring erm(B) and mef(A) gene after 14 passages and 10 compound-free subculturing by retest method; assay type: functional
# Method in brief: (§2)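 Multistep selection by daily serial passage in subinhibitory drug concentrations. Medium was cation-adjusted Mueller-Hinton broth plus 5% lysed horse blood. Each day the next inoculum came from the tube 1–2 dilutions below the MIC whose turbidity matched the growth control, for up to 50 days. Clone MICs by CLSI macrodilution; identity to the parent confirmed by SmaI PFGE.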
# Streptococcus pneumoniae [9] = experiment: Antibacterial activity against macrolide-resistant Streptococcus pneumoniae 2686 harboring mutation in L4 ribosomal protein after 22 passages and 10 compound-free subculturing by retest method; assay type: functional
# Streptococcus pyogenes [10] = experiment: Antibacterial activity against Streptococcus pyogenes harboring erm(B) gene after overnight incubation by agar dilution method; assay type: functional
# Method in brief: as §1
# Streptococcus pneumoniae [11] = experiment: Antibacterial activity against macrolide-susceptible Streptococcus pneumoniae 1077 after 29 passages and 10 compound-free subculturing by retest method; assay type: functional
# Streptococcus pneumoniae [12] = experiment: Antibacterial activity against macrolide-susceptible Streptococcus pneumoniae after overnight incubation by agar dilution method; assay type: functional
# Method in brief: (§3)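 Agar dilution MICs on Mueller-Hinton agar with 5% sheep blood. Inoculum 10^4 CFU/spot, incubated overnight at 35°C in ambient air. Clinical S. pneumoniae or group A streptococcal isolates; resistance genotypes (erm(B), erm(A), mef(A)/mef(E)) were assigned by PCR. S. pneumoniae ATCC 49619 served as QC strain in each run. Range, MIC50 and MIC90 reported per phenotype group.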
# Streptococcus pneumoniae [13] = experiment: Antibacterial activity against macrolide-resistant Streptococcus pneumoniae 3009 harboring mutation in 23S rRNA after overnight incubation by agar dilution method; assay type: functional
# Streptococcus pneumoniae [14] = experiment: Antibacterial activity against penicillin-intermediate Streptococcus pneumoniae after overnight incubation by agar dilution method; assay type: functional
# Method in brief: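 Agar dilution on Mueller-Hinton agar supplemented with 5% sheep blood, inoculum 10^4 CFU/spot, read after overnight incubation at 35°C in ambient air. Clinical isolates with defined genotypes; S. pneumoniae ATCC 49619 quality control strain included in each run. MIC50/MIC90 are MICs inhibiting 50% and 90% of isolates.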
# Streptococcus pyogenes [15] = experiment: Antibacterial activity against macrolide-resistant Streptococcus pyogenes 237 harboring mutation in L4 ribosomal protein after 43 passages and 10 compound-free subculturing by retest method
# Streptococcus pyogenes [16] = experiment: Antibacterial activity against Streptococcus pyogenes harboring mutation in L4 ribosomal protein after overnight incubation by agar dilution method; assay type: functional
# Method in brief: as §1
# Streptococcus pyogenes [17] = experiment: Antibacterial activity against macrolide-resistant Streptococcus pyogenes 2011 harboring mef(A) gene after 35 passages and 10 compound-free subculturing by retest method
# Streptococcus pyogenes [18] = experiment: Antibacterial activity against macrolide-resistant Streptococcus pyogenes 2094 harboring erm(A) gene after 22 passages and 10 compound-free subculturing by retest method
# Streptococcus pneumoniae [19] = experiment: Antibacterial activity against macrolide-resistant Streptococcus pneumoniae 24 harboring erm(B) gene after overnight incubation by agar dilution method; assay type: functional
# Streptococcus pneumoniae [20] = experiment: Antibacterial activity against macrolide-susceptible Streptococcus pneumoniae 7127 harboring S20N mutation in L4 ribosomal protein and A105V mutation in L22 ribosomal protein after 15 passages and 10 compound-free subculturing by retest method; assay type: functional
# Streptococcus pyogenes [21] = experiment: Antibacterial activity against macrolide-resistant Streptococcus pyogenes 2094 harboring erm(A) gene after 34 passages and 10 compound-free subculturing by retest method
# Streptococcus pyogenes [22] = experiment: Antibacterial activity against macrolide-resistant Streptococcus pyogenes harboring erm(A) gene after overnight incubation by agar dilution method; assay type: functional
# Method in brief: as §3
# Streptococcus pyogenes [23] = experiment: Antibacterial activity against macrolide-resistant Streptococcus pyogenes 2368 harboring erm(B) gene after 18 passages and 10 compound-free subculturing by retest method
# Streptococcus pneumoniae [24] = experiment: Antibacterial activity against macrolide-resistant Streptococcus pneumoniae 1635 harboring erm(A) gene after overnight incubation by agar dilution method; assay type: functional
# Streptococcus pyogenes [25] = experiment: Antibacterial activity against macrolide-susceptible Streptococcus pyogenes 2132 after 28 passages and 10 compound-free subculturing by retest method
# Streptococcus pneumoniae [26] = experiment: Antibacterial activity against macrolide-resistant Streptococcus pneumoniae 24 harboring erm(B) gene after 14 passages and 10 compound-free subculturing by retest method; assay type: functional; conditions: Streptococcus pneumoniae, 24; read-out: MIC
# Method in brief: as §2
# Streptococcus pneumoniae [27] = experiment: Antibacterial activity against quinolone-resistant Streptococcus pneumoniae after overnight incubation by agar dilution method; assay type: functional
# Method in brief: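 Agar dilution on Mueller-Hinton agar supplemented with 5% sheep blood. Inoculum 10^4 CFU/spot, incubated overnight at 35°C in ambient air. Test strains were clinical pneumococcal isolates. S. pneumoniae ATCC 49619 was included as the quality control strain in each run. MIC range, MIC50 and MIC90 were reported for each susceptibility category.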
# Streptococcus pneumoniae [28] = experiment: Antibacterial activity against macrolide-susceptible Streptococcus pneumoniae 1077 after overnight incubation by agar dilution method; assay type: functional
# Streptococcus pneumoniae [29] = experiment: Antibacterial activity against Streptococcus pneumoniae harboring mutation in 23S rRNA after overnight incubation by agar dilution method; assay type: functional
# Method in brief: as §1
# Streptococcus pneumoniae [30] = experiment: Antibacterial activity against macrolide-susceptible Streptococcus pneumoniae 1077 after 43 passages and 10 compound-free subculturing by retest method; assay type: functional
# Streptococcus pyogenes [31] = experiment: Antibacterial activity against macrolide-resistant Streptococcus pyogenes 2368 harboring erm(B) gene after overnight incubation by agar dilution method
smiles,measurement,setting,value
CC[C@H]1OC(=O)[C@H](C)[C@@H](O[C@H]2C[C@@](C)(OC)[C@@H](O)[C@H](C)O2)[C@H](C)[C@@H](O[C@@H]2O[C@H](C)C[C@H](N(C)C)[C@H]2O)[C@](C)(OC)C[C@@H](C)C(=O)[C@H](C)[C@@H](O)[C@]1(C)O [CLARITHROMYCIN],MIC,Streptococcus pyogenes [1],1 µg/mL
same,MIC50,Streptococcus pneumoniae [2],> 64 µg/mL
same,MIC,Streptococcus pneumoniae [3],2 µg/mL
same,MIC,"Streptococcus pneumoniae [3]; Streptococcus pneumoniae, 3665, read-out: MIC",4 µg/mL
same,MIC,Streptococcus pyogenes [4],1 µg/mL
same,MIC,Streptococcus pyogenes [5],4 µg/mL
same,MIC,Streptococcus pyogenes [6],0.016 µg/mL
same,MIC,Streptococcus pyogenes [7],> 64 µg/mL
same,MIC,Streptococcus pneumoniae [8],> 64 µg/mL
same,MIC,Streptococcus pneumoniae [9],32 µg/mL
same,MIC50,Streptococcus pyogenes [10],> 64 µg/mL
same,MIC90,Streptococcus pyogenes [10],> 64 µg/mL
same,MIC,Streptococcus pneumoniae [11],> 64 µg/mL
same,MIC50,Streptococcus pneumoniae [12],0.03 µg/mL
same,MIC90,Streptococcus pneumoniae [12],0.06 µg/mL
same,MIC,Streptococcus pneumoniae [13],16 µg/mL
same,MIC50,Streptococcus pneumoniae [14],16 µg/mL
same,MIC90,Streptococcus pneumoniae [14],> 64 µg/mL
same,MIC,Streptococcus pyogenes [15],0.5 µg/mL
same,MIC,Streptococcus pyogenes [16],1 µg/mL
same,MIC,Streptococcus pyogenes [17],4 µg/mL
same,MIC,Streptococcus pyogenes [18],8 µg/mL
same,MIC,Streptococcus pneumoniae [19],> 64 µg/mL
same,MIC,Streptococcus pneumoniae [20],16 µg/mL
same,MIC,Streptococcus pyogenes [21],1 µg/mL
same,MIC50,Streptococcus pyogenes [22],2 µg/mL
same,MIC90,Streptococcus pyogenes [22],> 64 µg/mL
same,MIC,Streptococcus pyogenes [23],> 64 µg/mL
same,MIC,Streptococcus pneumoniae [24],0.5 µg/mL
same,MIC,Streptococcus pyogenes [25],0.25 µg/mL
same,MIC,Streptococcus pneumoniae [26],> 64 µg/mL
same,MIC50,Streptococcus pneumoniae [27],0.03 µg/mL
same,MIC,Streptococcus pneumoniae [28],0.016 µg/mL
same,MIC,Streptococcus pneumoniae [29],8 µg/mL
same,MIC,Streptococcus pneumoniae [30],0.06 µg/mL
same,MIC,Streptococcus pyogenes [31],> 64 µg/mL
